The M2OR odorant receptor database

Tests used:
Conditions in all cases: stereoisomer not certain
OR10A2 (Homo sapiens) = target: T1, OR10A2 (Homo sapiens) (UniProt Q9H208)
T1 sequence (whole entry): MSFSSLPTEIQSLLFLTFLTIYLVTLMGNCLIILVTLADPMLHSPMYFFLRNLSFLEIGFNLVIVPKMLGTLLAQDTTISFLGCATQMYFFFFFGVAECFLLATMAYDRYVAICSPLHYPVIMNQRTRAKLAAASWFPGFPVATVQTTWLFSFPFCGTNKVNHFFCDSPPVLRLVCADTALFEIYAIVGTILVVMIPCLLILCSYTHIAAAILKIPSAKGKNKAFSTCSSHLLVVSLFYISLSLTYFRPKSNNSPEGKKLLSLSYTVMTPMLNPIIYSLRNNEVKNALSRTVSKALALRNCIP
Outline: (§1)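 Assay methods differ from source to source, frequently being transient luciferase assays in mammalian cell lines. For each receptor–molecule pair, the label responsive (active) applies when the original authors judged the measured signal statistically different from baseline, and non-responsive (inactive) applies otherwise.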

OR10A3 (Homo sapiens) = target: T2, OR10A3 (Homo sapiens) (UniProt P58181)
T2 sequence (whole entry): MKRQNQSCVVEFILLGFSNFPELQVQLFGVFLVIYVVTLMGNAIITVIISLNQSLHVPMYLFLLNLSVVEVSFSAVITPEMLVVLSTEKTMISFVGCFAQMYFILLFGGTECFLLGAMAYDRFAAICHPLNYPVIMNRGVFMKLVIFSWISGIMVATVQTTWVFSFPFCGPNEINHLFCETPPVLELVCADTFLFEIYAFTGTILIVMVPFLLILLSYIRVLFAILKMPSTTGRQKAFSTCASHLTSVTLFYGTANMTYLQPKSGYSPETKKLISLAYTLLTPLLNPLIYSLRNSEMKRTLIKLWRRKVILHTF
Outline: as §1

OR10A4 (Homo sapiens) = target: T3, OR10A4 (Homo sapiens) (UniProt Q9H209)
T3 sequence (whole entry): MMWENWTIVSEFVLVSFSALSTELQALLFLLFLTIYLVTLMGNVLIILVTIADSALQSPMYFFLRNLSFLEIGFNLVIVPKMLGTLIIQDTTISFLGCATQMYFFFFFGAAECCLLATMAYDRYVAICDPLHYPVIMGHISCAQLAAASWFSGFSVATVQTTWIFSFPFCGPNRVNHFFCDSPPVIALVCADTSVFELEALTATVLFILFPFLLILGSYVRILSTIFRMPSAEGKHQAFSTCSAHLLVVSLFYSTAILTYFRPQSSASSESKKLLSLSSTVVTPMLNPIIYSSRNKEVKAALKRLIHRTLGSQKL
Outline: as §1

OR10A5 (Homo sapiens) = target: T4, OR10A5 (Homo sapiens) (UniProt Q9H207)
T4 sequence (whole entry): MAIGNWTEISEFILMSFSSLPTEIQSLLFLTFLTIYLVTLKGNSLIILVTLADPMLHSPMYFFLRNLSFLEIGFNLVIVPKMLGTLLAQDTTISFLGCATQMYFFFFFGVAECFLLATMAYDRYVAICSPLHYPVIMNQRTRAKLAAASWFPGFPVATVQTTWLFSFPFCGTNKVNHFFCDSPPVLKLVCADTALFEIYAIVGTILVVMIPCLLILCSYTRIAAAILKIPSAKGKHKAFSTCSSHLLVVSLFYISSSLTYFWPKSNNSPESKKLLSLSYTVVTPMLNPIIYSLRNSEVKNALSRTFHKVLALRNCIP
Outline: as §1

OR10A6 (Homo sapiens) = target: T5, OR10A6 (Homo sapiens) (UniProt Q8NH74)
T5 sequence (whole entry): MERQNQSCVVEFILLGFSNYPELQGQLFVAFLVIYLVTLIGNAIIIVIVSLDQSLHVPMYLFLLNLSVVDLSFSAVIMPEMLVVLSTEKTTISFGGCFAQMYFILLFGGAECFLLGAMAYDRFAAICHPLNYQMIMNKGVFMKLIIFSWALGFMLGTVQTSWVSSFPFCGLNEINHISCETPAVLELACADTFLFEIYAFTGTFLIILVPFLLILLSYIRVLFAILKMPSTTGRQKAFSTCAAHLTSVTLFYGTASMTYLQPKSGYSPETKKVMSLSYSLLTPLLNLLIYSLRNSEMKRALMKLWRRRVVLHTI
Outline: as §1

OR10A7 (Homo sapiens) = target: T6, OR10A7 (Homo sapiens) (UniProt Q8NGE5)
T6 sequence (whole entry): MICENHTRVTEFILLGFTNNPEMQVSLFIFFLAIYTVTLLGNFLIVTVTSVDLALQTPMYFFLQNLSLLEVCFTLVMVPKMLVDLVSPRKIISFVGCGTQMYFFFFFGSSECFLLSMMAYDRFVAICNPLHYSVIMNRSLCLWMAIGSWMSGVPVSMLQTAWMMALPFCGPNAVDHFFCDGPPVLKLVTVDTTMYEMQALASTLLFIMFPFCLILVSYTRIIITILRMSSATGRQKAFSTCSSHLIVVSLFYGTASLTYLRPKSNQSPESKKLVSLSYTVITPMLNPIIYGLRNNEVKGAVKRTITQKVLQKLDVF
Outline: as §1

OR10AD1 (Homo sapiens) = target: T7, OR10AD1 (Homo sapiens) (UniProt Q8NGE0)
T7 sequence (whole entry): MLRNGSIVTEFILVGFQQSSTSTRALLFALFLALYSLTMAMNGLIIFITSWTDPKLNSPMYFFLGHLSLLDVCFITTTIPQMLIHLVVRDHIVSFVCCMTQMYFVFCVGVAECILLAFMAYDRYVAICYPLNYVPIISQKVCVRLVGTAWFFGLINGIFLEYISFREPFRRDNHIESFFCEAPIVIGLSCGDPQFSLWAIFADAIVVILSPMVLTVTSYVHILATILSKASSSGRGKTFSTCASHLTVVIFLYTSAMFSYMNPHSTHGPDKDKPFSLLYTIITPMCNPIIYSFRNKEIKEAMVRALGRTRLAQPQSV
Outline: as §1

OR10AG1 (Homo sapiens) = target: T8, OR10AG1 (Homo sapiens) (UniProt Q8NH19)
T8 sequence (whole entry): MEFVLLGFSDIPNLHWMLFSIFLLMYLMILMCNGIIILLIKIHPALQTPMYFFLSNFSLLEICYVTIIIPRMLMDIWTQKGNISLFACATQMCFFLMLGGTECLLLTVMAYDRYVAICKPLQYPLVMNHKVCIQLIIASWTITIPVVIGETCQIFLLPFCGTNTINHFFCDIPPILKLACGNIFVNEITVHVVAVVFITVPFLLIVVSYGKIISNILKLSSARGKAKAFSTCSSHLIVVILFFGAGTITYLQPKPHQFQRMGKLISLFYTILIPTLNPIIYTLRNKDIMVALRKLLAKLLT
Outline: as §1

OR10C1 (Homo sapiens) = target: T9, OR10C1 (Homo sapiens) (UniProt Q96KK4)
T9 sequence (whole entry): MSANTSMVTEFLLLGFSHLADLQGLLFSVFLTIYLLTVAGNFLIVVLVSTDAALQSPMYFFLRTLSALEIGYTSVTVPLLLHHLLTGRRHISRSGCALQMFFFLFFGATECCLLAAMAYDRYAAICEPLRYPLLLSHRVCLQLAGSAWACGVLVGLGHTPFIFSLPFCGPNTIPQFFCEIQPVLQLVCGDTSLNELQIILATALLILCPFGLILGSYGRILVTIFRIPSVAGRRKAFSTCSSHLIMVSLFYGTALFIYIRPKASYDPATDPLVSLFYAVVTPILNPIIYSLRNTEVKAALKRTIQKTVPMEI
Outline: as §1

OR10D3 (Homo sapiens) = target: T10, OR10D3 (Homo sapiens) (UniProt Q8NH80)
T10 sequence (whole entry): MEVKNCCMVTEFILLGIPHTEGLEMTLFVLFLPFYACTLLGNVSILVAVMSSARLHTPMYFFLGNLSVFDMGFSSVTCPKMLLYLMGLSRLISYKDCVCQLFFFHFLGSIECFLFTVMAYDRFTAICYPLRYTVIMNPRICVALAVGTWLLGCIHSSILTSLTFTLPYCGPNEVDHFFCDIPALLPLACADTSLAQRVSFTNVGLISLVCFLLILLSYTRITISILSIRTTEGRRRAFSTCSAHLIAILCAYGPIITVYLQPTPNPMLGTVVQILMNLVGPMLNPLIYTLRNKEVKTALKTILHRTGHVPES
Outline: as §1

O5AN1 = test system: T11, O5AN1
T11 sequence (whole entry): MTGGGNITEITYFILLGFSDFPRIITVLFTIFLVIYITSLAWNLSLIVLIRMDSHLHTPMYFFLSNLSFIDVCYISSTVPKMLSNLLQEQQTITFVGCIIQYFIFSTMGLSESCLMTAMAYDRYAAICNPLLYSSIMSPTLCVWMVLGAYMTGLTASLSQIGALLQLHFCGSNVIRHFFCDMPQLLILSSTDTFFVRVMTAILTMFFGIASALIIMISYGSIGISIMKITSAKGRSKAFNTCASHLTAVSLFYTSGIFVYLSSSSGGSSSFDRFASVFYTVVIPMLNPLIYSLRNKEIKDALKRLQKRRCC
Outline: as §1

Measured: odorant receptor agonist call

CCCCC(S)C(C)CO (centres undefined)
not listed: O5AN1
inactive: all other assays above

CCCCCC(=O)C(C)C(C)=O (centres undefined)
not listed: O5AN1
inactive: all other assays above

CCCCCCCCCCCCCC(C)=O
inactive: O5AN1

OC1CCCCCCCCCCCCCC1
active: O5AN1

O=C1CCCCCCC=CCCCCCCC1
active: O5AN1

C1CCCCCCCCCCCCCC1
inactive: O5AN1
